Assay results reported in the M2OR odorant receptor database.

Key:
Settings in all cases: stereoisomer not certain
OR52I1 (Homo sapiens) = target: T1, OR52I1 (Homo sapiens) (UniProt Q8NGK6)
T1 sequence (whole entry): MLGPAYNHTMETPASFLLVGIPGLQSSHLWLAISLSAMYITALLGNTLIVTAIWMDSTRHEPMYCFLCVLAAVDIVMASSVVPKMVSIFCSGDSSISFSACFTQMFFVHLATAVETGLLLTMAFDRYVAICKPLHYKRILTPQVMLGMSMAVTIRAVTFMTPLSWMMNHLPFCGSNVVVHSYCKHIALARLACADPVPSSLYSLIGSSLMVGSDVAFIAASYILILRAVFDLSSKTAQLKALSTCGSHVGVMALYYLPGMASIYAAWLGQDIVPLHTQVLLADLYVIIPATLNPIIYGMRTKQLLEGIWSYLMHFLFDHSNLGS
Summary of the method: (§1)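 Assay methods differ from source to source, frequently being transient luciferase assays in mammalian cell lines. For each receptor–molecule pair, the label responsive (active) applies when the original authors judged the measured signal statistically different from baseline, and non-responsive (inactive) applies otherwise.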

OR52I2 (Homo sapiens) = target: T2, OR52I2 (Homo sapiens) (UniProt Q8NH67)
T2 sequence (whole entry): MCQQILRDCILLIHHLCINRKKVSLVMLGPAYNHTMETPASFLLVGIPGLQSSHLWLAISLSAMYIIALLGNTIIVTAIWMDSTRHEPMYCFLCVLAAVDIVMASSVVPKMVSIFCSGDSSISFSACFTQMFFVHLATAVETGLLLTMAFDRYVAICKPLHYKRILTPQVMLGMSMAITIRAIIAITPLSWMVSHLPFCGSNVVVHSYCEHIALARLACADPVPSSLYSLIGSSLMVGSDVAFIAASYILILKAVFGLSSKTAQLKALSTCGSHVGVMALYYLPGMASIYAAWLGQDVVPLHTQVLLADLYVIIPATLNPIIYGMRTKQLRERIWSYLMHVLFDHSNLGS
Summary of the method: as §1

OR52J3 (Homo sapiens) = OR52J3 (Homo sapiens) (UniProt Q8NH60)
Summary of the method: as §1

OR52K1 (Homo sapiens) = target: T3, OR52K1 (Homo sapiens) (UniProt Q8NGK4)
T3 sequence (whole entry): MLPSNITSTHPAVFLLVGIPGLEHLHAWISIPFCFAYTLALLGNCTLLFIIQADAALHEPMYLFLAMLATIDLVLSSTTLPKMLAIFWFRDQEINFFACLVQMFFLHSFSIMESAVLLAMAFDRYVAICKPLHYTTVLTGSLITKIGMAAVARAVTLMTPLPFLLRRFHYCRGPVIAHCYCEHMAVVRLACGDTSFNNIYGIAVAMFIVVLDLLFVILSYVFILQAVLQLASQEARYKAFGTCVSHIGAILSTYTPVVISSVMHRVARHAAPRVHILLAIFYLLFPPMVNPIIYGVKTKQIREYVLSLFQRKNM
Summary of the method: as §1

OR52K2 (Homo sapiens) = target: T4, OR52K2 (Homo sapiens) (UniProt Q8NGK3)
T4 sequence (whole entry): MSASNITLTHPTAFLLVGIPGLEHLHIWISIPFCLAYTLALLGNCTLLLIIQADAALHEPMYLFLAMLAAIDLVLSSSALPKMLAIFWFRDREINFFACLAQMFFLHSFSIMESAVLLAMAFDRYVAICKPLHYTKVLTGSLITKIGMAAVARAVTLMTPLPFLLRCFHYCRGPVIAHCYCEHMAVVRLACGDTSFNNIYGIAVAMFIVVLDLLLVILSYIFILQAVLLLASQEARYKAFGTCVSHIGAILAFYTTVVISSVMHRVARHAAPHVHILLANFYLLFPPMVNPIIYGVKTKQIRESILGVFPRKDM
Summary of the method: as §1

OR52L1 (Homo sapiens) = target: T5, OR52L1 (Homo sapiens) (UniProt Q8NGH7)
T5 sequence (whole entry): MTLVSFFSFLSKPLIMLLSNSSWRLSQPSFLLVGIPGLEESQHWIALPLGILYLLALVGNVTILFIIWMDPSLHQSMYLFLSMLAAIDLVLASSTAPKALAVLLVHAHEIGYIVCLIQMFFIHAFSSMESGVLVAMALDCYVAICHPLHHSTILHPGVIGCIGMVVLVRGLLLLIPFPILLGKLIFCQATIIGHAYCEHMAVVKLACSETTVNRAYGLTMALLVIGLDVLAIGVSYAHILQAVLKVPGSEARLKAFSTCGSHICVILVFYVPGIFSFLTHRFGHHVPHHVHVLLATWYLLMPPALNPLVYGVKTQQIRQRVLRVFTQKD
Summary of the method: as §1

OR52M1 (Homo sapiens) = target: T6, OR52M1 (Homo sapiens) (UniProt Q8NGK5)
T6 sequence (whole entry): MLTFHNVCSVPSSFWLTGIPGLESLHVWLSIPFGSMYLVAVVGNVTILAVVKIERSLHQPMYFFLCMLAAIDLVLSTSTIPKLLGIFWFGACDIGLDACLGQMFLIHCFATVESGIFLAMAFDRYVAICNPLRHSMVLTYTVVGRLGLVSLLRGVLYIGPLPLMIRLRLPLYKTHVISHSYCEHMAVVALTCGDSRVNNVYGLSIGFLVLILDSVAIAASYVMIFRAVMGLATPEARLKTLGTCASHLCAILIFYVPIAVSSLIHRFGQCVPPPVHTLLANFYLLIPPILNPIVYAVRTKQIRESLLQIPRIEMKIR
Summary of the method: as §1

OR52N1 (Homo sapiens) = target: T7, OR52N1 (Homo sapiens) (UniProt Q8NH53)
T7 sequence (whole entry): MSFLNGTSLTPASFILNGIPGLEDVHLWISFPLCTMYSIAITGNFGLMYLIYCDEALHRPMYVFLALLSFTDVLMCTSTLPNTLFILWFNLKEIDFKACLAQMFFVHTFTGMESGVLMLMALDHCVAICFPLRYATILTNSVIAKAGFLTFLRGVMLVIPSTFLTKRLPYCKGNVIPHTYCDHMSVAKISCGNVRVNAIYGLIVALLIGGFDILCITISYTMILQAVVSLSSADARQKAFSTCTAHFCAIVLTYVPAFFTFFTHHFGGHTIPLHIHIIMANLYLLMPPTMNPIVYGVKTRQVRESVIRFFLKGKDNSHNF
Summary of the method: as §1

OR52N2 (Homo sapiens) = target: T8, OR52N2 (Homo sapiens) (UniProt Q8NGI0)
T8 sequence (whole entry): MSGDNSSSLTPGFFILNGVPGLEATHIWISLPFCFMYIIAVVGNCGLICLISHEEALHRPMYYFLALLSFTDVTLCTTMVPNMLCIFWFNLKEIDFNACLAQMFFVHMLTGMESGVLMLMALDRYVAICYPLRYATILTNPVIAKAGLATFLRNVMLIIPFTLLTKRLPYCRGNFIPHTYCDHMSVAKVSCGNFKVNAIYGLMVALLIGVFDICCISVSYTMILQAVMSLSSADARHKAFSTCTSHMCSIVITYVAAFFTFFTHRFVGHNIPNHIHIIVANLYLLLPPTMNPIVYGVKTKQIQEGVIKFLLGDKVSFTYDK
Summary of the method: as §1

OR52N4 (Homo sapiens) = target: T9, OR52N4 (Homo sapiens) (UniProt Q8NGI2)
T9 sequence (whole entry): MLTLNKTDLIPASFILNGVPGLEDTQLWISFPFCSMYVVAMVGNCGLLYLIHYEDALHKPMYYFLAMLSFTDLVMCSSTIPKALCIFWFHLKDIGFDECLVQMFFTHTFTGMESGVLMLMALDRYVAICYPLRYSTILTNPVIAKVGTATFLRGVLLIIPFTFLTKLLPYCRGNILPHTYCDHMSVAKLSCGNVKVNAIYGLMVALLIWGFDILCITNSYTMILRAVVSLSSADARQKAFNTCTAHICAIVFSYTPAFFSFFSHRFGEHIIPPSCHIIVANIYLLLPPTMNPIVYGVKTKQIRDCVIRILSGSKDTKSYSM
Summary of the method: as §1

OR52N5 (Homo sapiens) = target: T10, OR52N5 (Homo sapiens) (UniProt Q8NH56)
T10 sequence (whole entry): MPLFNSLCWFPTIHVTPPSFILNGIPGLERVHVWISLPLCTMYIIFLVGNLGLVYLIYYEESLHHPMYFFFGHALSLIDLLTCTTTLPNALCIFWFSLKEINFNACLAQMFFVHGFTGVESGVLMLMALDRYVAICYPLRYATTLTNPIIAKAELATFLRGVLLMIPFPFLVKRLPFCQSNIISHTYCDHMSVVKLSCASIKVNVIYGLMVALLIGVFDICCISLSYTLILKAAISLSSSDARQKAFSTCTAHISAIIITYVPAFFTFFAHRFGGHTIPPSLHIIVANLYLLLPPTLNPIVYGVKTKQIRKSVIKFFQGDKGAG
Summary of the method: as §1

OR52R1 (Homo sapiens) = target: T11, OR52R1 (Homo sapiens) (UniProt Q8NGF1)
T11 sequence (whole entry): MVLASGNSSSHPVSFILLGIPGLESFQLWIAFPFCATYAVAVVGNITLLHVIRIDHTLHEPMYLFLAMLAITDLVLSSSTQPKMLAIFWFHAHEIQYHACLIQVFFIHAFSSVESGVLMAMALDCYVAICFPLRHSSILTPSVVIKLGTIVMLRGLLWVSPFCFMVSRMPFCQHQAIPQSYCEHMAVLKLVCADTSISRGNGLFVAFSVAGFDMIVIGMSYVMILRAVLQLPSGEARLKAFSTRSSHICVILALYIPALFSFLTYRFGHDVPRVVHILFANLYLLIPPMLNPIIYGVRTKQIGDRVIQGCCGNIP
Summary of the method: as §1

OR52W1 (Homo sapiens) = target: T12, OR52W1 (Homo sapiens) (UniProt Q6IF63)
T12 sequence (whole entry): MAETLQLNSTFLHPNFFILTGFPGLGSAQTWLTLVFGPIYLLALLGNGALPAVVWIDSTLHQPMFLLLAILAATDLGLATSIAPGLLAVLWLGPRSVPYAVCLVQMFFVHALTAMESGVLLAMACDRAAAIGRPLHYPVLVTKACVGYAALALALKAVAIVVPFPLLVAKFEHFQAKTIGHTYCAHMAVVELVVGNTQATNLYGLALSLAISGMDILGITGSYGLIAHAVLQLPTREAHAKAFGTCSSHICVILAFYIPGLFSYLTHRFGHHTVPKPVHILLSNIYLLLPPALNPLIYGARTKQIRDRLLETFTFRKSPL
Summary of the method: as §1

OR56A1 (Homo sapiens) = target: T13, OR56A1 (Homo sapiens) (UniProt Q8NGH5)
T13 sequence (whole entry): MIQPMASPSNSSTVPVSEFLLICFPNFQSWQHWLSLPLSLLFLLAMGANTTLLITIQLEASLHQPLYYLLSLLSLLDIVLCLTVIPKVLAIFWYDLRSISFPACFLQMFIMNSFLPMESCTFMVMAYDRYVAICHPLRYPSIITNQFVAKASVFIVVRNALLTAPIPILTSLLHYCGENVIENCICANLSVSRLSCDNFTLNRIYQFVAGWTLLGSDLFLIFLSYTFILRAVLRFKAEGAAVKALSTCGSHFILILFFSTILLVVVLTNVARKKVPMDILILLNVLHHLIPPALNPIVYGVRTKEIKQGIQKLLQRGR
Summary of the method: as §1

OR56A3 (Homo sapiens) = target: T14, OR56A3 (Homo sapiens) (UniProt Q8NH54)
T14 sequence (whole entry): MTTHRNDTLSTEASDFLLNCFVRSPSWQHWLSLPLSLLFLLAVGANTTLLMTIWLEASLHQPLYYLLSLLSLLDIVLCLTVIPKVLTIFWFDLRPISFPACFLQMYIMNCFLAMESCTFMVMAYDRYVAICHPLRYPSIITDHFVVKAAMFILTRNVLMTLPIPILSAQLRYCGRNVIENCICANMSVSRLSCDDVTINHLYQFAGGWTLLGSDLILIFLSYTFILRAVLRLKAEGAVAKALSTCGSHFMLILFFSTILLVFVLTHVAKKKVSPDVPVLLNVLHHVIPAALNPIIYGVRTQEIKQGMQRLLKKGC
Summary of the method: as §1

OR56A4 (Homo sapiens) = target: T15, OR56A4 (Homo sapiens) (UniProt Q8NGH8)
T15 sequence (whole entry): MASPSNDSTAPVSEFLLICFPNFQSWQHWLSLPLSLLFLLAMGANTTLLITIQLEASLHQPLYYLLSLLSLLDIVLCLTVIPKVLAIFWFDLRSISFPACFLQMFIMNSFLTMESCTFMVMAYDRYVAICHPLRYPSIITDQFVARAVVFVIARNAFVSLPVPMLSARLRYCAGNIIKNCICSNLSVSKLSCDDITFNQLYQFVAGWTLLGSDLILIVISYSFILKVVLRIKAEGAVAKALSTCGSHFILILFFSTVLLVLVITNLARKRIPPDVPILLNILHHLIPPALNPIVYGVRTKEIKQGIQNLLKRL
Summary of the method: as §1

OR56A5 (Homo sapiens) = target: T16, OR56A5 (Homo sapiens) (UniProt P0C7T3)
T16 sequence (whole entry): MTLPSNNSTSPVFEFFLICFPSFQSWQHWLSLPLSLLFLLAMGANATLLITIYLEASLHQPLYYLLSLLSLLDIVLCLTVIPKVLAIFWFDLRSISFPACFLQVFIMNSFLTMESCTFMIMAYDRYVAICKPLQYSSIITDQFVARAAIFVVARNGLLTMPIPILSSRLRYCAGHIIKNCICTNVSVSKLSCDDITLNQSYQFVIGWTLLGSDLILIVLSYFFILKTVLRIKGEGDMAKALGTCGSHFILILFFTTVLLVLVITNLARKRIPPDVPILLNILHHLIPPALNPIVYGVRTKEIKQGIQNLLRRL
Summary of the method: as §1

OR56B1 (Homo sapiens) = target: T17, OR56B1 (Homo sapiens) (UniProt Q8NGI3)
T17 sequence (whole entry): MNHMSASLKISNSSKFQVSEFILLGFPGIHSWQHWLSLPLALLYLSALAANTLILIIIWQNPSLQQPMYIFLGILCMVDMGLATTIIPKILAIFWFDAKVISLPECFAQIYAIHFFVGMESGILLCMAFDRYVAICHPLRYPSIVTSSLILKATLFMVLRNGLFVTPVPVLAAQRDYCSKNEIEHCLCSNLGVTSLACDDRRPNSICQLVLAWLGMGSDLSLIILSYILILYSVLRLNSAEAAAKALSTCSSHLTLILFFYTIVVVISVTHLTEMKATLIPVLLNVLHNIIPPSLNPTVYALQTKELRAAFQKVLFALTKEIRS
Summary of the method: as §1

Measured: odorant receptor agonist call

Chain of OR52J3 (Homo sapiens) (Q8NH60 whole entry): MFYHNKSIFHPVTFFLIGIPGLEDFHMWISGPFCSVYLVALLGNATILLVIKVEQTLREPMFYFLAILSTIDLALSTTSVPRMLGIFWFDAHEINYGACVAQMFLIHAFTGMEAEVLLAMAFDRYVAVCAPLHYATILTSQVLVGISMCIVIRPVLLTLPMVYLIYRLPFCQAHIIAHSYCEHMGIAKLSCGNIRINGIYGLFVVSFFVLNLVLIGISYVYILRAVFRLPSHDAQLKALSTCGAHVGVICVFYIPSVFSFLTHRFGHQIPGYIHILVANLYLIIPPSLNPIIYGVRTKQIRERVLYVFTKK

CCCCCCC=CCCC=O
inactive: all assays above

CCCCCC1CCCC(=O)O1 (stereo not given)
active: OR52K1 (Homo sapiens) | OR52L1 (Homo sapiens) | OR52M1 (Homo sapiens) | OR52N5 (Homo sapiens) | OR52R1 (Homo sapiens)
not listed: OR56A5 (Homo sapiens)
inactive: all other assays above
